This is an account of results in ChEMBL document CHEMBL1777755, “A new iridoid and effect on the rat aortic vascular smooth muscle cell proliferation of isolated compounds from Buddleja officinalis” (Bioorg Med Chem Lett, 2011).

The test system of data set [1] is VSMC. The experiment in a line: (§1) Antiproliferative activity against PDGF-BB-induced rat VSMC proliferation at 50 uM after 24 hrs by WST1 (CCK-8) assay. Format: functional. The gist of the method:
(§2)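 Rat aortic VSMCs were seeded at 4 × 10^4 cells/well and grown 48 h in DMEM with 10% FBS. They were then held 24 h in serum-free medium with compounds (0–50 µM), then stimulated 24 h. The methods footnote gives the stimulus as 5% FBS; the figure legends give 25 ng/mL PDGF-BB. WST-1 was added at 22 h for 2 h, and OD read at 450 nm. AG1295 (1 µM) served as positive control; mean ± SD, n = 4.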
On the technique in general: Tetrazolium assays rely on reduction of a dye to a coloured formazan, in cell work by metabolically active cells.

Data set [2] has as its system VSMC. In words: Antiproliferative activity against PDGF-BB-induced rat VSMC proliferation after 24 hrs by WST1 (CCK-8) assay. Format: functional. The procedure, abridged: as §2
Data set [3] has as its system VSMC. In words: (§3) Antiproliferative activity against PDGF-BB-induced rat VSMC proliferation at 10 uM after 24 hrs by WST1 (CCK-8) assay. Format: functional. The gist of the method: as §2
Data set [4] in a line: Cytotoxicity against PDGF-BB-induced rat VSMC at 50 uM.
Data set [5] can be described thus: Antiproliferative activity against PDGF-BB-induced rat VSMC proliferation at 30 uM after 24 hrs by WST1 (CCK-8) assay. Format: functional. The procedure, abridged:
as §2

Data set [6] is described as follows: as §1. It counts as functional. The procedure, abridged:
as §2

A short description of data set [7]: as §3. It counts as functional. The gist of the method: as §2

Calls of active or inactive are those of the source. No cut-off for these calls is given here.

For the compound `COc1cc(C(=O)O[C@@H]2C[C@](C)(O)[C@H]3[C@H](O[C@@H]4O[C@H](CO)[C@@H](O)[C@H](O)[C@H]4O)OC=C[C@H]32)ccc1O`, the result in the data set with VSMC [1] was Active. The Activity entry was “Dose-dependent effect” in the data set on VSMC [2] and “Non-toxic” in data set [4]. Also, in the data set on VSMC [3], the outcome was inactive.

For `C[C@@H]1O[C@@H](OC[C@H]2O[C@@H](OCCc3ccc(O)c(O)c3)[C@H](O)[C@@H](O[C@@H]3O[C@@H](C)[C@H](O)[C@@H](O)[C@H]3O)[C@@H]2OC(=O)/C=C/c2ccc(O)c(O)c2)[C@H](O)[C@H](O)[C@H]1O`, the outcome with VSMC [1] was inactive.

For `C[C@@H]1O[C@@H](O[C@@H]2[C@@H](O)[C@H](OCCc3ccc(O)c(O)c3)O[C@H](CO)[C@H]2O)[C@H](O)[C@H](O)[C@H]1O`, the outcome in the data set on VSMC [1] was inactive.

For the compound `C[C@@H]1O[C@@H](O[C@@H]2[C@@H](O)[C@H](OCCc3ccc(O)c(O)c3)O[C@H](CO)[C@H]2OC(=O)/C=C/c2ccc(O)c(O)c2)[C@H](O)[C@H](O)[C@H]1O`, the result in the data set on VSMC [1] was inactive.

On to `C[C@H]1O[C@H](O[C@@H]2[C@@H](O)[C@H](OCCc3ccc(O)c(O)c3)O[C@H](CO[C@H]3O[C@@H](CO)[C@H](O)[C@@H](O)[C@@H]3O)[C@H]2OC(=O)/C=C/c2ccc(O)c(O)c2)[C@@H](O)[C@@H](O)[C@@H]1O`, for which the outcome in the data set on VSMC [1] was inactive.

For the compound `OC[C@H]1O[C@@H](OCCc2ccc(O)cc2)[C@H](O)[C@@H](O)[C@@H]1O`, the outcome with VSMC [1] was inactive.

Regarding `OC[C@H]1O[C@@H](OCCc2ccccc2)[C@H](O)[C@@H](O)[C@@H]1O`, the outcome with VSMC [1] was inactive.

As a reminder, the inhibition is the share of the control response that was lost under treatment. Higher therefore signals strong suppression. Regarding `COc1ccc(-c2cc(=O)c3c(O)cc(O[C@@H]4O[C@H](CO[C@@H]5O[C@@H](C)[C@H](O)[C@@H](O)[C@H]5O)[C@@H](O)[C@H](O)[C@H]4O)cc3o2)cc1` [ACACIIN], at 30 µM the inhibition in data set [5] was 21.2%. The outcome in the data set on VSMC [1] was Active. The Activity result with VSMC [2] is “Dose-dependent effect”; in data set [4], “Non-toxic”. In the data set on VSMC [3], the result was inactive.

On to `O=c1cc(-c2ccc(O)cc2)oc2cc(O)cc(O)c12` [APIGENIN], for which the result with VSMC [3] was inactive. Further, in data set [4], the Activity result is “Toxic”.

Turning to `C=C[C@](C)(O)CC/C=C(\C)CO[C@@H]1O[C@H](CO)[C@@H](O)[C@H](O)[C@H]1O` [BETULALBUSIDES A], the result in the data set on VSMC [1] was Active. The Activity entry in the data set on VSMC [2] is “Dose-dependent effect”; in data set [4] it was “Non-toxic”. In addition, the result with VSMC [3] was inactive.

For the compound `CO[C@@H]1C=C2[C@@H]3CC(C)(C)CC[C@]3(CO)[C@@H](O)C[C@@]2(C)[C@]2(C)CC[C@H]3[C@](C)(CO)[C@@H](O[C@@H]4O[C@H](C)[C@H](O)[C@H](O[C@@H]5O[C@H](CO)[C@@H](O[C@@H]6O[C@@H](C)[C@H](O)[C@@H](O)[C@H]6O)[C@H](O)[C@H]5O)[C@H]4O[C@@H]4O[C@H](CO)[C@@H](O)[C@H](O)[C@H]4O)CC[C@]3(C)[C@@H]12` [BUDDLEJASAPONIN IA], the Activity result in data set [4] is given as “Toxic”.

On to `C[C@H]1O[C@@H](O[C@H]2CC[C@@]3(C)[C@@H](CC[C@]4(C)[C@@H]3C=C[C@]35OC[C@@]6(CCC(C)(C)C[C@H]63)[C@@H](O)C[C@]54C)[C@]2(C)CO)[C@H](O)[C@@H](O[C@@H]2O[C@H](CO)[C@@H](O)[C@H](O)[C@H]2O)[C@H]1O[C@@H]1OC[C@@H](O)[C@H](O)[C@H]1O` [BUDDLEJASAPONIN III], for which the Activity entry in data set [4] is “Toxic”.

Turning to `CO[C@@H]1C=C2[C@@H]3CC(C)(C)CC[C@]3(OC)[C@@H](O)C[C@@]2(C)[C@]2(C)CC[C@H]3[C@](C)(CO)[C@@H](O[C@@H]4O[C@H](C)[C@H](O)[C@H](O[C@@H]5O[C@H](CO)[C@@H](O)[C@H](O)[C@H]5O)[C@H]4O[C@@H]4O[C@H](CO)[C@@H](O)[C@H](O)[C@H]4O)CC[C@]3(C)[C@@H]12` [BUDDLEJASAPONIN IVA], the Activity result in data set [4] is “Toxic”.

On to `C[C@H]1O[C@@H](O[C@H]2CC[C@@]3(C)[C@@H](CC[C@]4(C)[C@@H]3C=C[C@]35OC[C@@]6(CCC(C)(C)C[C@H]63)[C@@H](O)C[C@]54C)[C@]2(C)CO)[C@H](O[C@@H]2O[C@H](CO)[C@@H](O)[C@H](O)[C@H]2O)[C@@H](O[C@@H]2O[C@H](CO)[C@@H](O)[C@H](O)[C@H]2O)[C@H]1O` [BUDDLEJASAPONIN IV], for which the Activity result in data set [4] is reported as “Toxic”.

As for `C[C@@H]1O[C@@H](O[C@H]2[C@H](O)[C@@H](O)[C@H](O[C@H]3[C@@H](O)[C@@H](C)O[C@@H](O[C@H]4CC[C@@]5(C)[C@@H](CC[C@]6(C)[C@@H]5C=C[C@]57OC[C@@]8(CCC(C)(C)C[C@H]85)[C@@H](O)C[C@]76C)[C@]4(C)CO)[C@@H]3O[C@@H]3O[C@H](CO)[C@@H](O)[C@H](O)[C@H]3O)O[C@@H]2CO)[C@H](O)[C@H](O)[C@H]1O` [BUDDLEJASAPONIN I], the Activity result in data set [4] is reported as “Toxic”.

With `COc1ccc(/C=C/C(=O)O[C@@H]2[C@@H](OC(C)=O)[C@@H](O)[C@H](O[C@H]3[C@@H]4C=CO[C@@H](O[C@@H]5O[C@H](CO)[C@@H](O)[C@H](O)[C@H]5O)[C@@H]4[C@@]4(CO)O[C@@H]34)O[C@H]2C)cc1` [BUDDLEJOSIDE A4], in the data set on VSMC [1], the result was Active. The figures for the Activity entry (in the data set on VSMC [2]; in data set [4]) were “Dose-dependent effect” and “Non-toxic”, respectively. Moreover, in the data set on VSMC [3], the result was inactive.

`C[C@@H]1O[C@@H](OC[C@H]2O[C@@H](Oc3cc(O)c4c(=O)cc(-c5ccc(O)cc5)oc4c3)[C@H](O)[C@@H](O)[C@@H]2O)[C@H](O)[C@H](O)[C@H]1O` [ISORHOIFOLIN] registered an inhibition at 30 µM in data set [5] of 22.6%. Besides, the outcome with VSMC [1] was Active. Moreover, the Activity result is “Dose-dependent effect” with VSMC [2] and “Non-toxic” in data set [4]. The outcome in the data set on VSMC [3] was inactive.

With `CO[C@H]1[C@@H]2C=CO[C@@H](O[C@@H]3O[C@H](CO)[C@@H](O)[C@H](O)[C@H]3O)[C@@H]2[C@@]2(CO)O[C@@H]12` [METHYLCATALPOL], the outcome in the data set with VSMC [1] was Active. For the same compound, the Activity result in the data set on VSMC [2] was “Dose-dependent effect”; in data set [4], “Non-toxic”.

In the case of `CO[C@H]1[C@@H]2C[C@@H]3OC[C@](O)([C@H]2[C@H](O[C@@H]2O[C@H](CO)[C@@H](O)[C@H](O)[C@H]2O)O3)[C@@H]1O` [METHYLSCUTELLOSIDE], the inhibition at 30 µM in data set [5] worked out at 42%. The compound further showed an inhibition at 50 µM in data set [6] of 79.6%. In addition, the Activity result was “Dose-dependent effect” with VSMC [2] and “Non-toxic” in data set [4]. The same compound had an inhibition at 10 µM in data set [7] of 39.1%.

Consider `CO[C@@H]1C=C2[C@@H]3CC(C)(C)CC[C@]3(CO)CC[C@@]2(C)[C@]2(C)CC[C@H]3[C@](C)(CO)[C@@H](O[C@@H]4O[C@H](C)[C@H](O)[C@H](O[C@@H]5O[C@H](CO)[C@@H](O[C@@H]6O[C@@H](C)[C@H](O)[C@@H](O)[C@H]6O)[C@H](O)[C@H]5O)[C@H]4O[C@@H]4O[C@H](CO)[C@@H](O)[C@H](O)[C@H]4O)CC[C@]3(C)[C@@H]12` [MIMENGOSIDE B], for which the Activity entry in data set [4] is recorded as “Toxic”.
